The test system of one assay is mutated Mib1 (ΔRNG). The experiment in a line: Co-immunoprecipitation with Mib1 mutated at MZM and/or REP interface. Format: cell-based. The note with it: HEK293T cells, Figure 5D. The procedure, abridged:
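Myc-tagged Mib1 (ΔRNG) and V5-tagged Jag1 co-transfected into sub-confluent HEK293T cells by lipofection. After 48 hr, cells lysed on ice in 0.5% Fos-Choline 12, 50 mM HEPES pH 7.4, 150 mM NaCl, DTT, ZnCl2, CaCl2 and protease inhibitors. Cleared lysate incubated with anti-V5 agarose for 1 hr at 4 C. Beads washed 3x, then analysed by anti-Myc and anti-V5 Western blot.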

Assay [1] has as its system Mib1 with deletion of either the MZM or REP region. Put plainly: Co-immunoprecipitation with Mib1 lacking MZM or REP region. The note with it: HEK293T cells, Figure S1A. Format: cell-based.
For assay [2], the system named is MZM-REP protein of Mib1 with deletion of residues 315-330. The experiment in a line: ITC with crystallization construct MZM-REP. Format: binding. The note with it: Table S1. In a few lines:
(§1)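 MZM-REP protein is expressed as an N-terminal His6-SUMO fusion and loaded in the ITC cell at 42 μM, 25 C, stirred at 1000 RPM. Jag1 tail polypeptide is the titrant. Binding parameters come from a one-site binding model fit.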

Assay [3] has as its system Mib1 with Asp to Asn mutations in one or both Mib repeat(s). The experiment in a line: Co-immunoprecipitation with Mib1 Asp to Asn mutants in one or both Mib repeat. Format: cell-based. The note with it: HEK293T cells, Figure S3D.
For another assay, the system named is MZM-REP, REP mutant. Put plainly: ITC with REP mutant of MZM-REP. Format: binding. The note with it: 25 C; 42 μM; HEPES pH 7.4, 500 mM NaCl; REP side mutated; Figure 5C. The procedure, abridged:
as §1

Data on 2 substances can be found in article PMC4355479 (Molecular cell, 2015).

With “Jag1: Jag1 construct, V5-tagged in co-immunoprecipitation”, the “co-immunoprecipitation with Mib1, both interfaces mutated” value in the assay with mutated Mib1 (ΔRNG) (both interfaces in combination) is on record as “prevent co-immunoprecipitation”. The “co-immunoprecipitation with Mib1, MZM interface mutated” value in the assay with mutated Mib1 (ΔRNG) (mutation targeting MZM:N-box interface alone) was “prevent co-immunoprecipitation”. Further, in the assay with mutated Mib1 (ΔRNG) (mutation targeting REP:C-box interface alone), the “co-immunoprecipitation with Mib1, REP interface mutated” value is “prevent co-immunoprecipitation”. The “co-immunoprecipitation with Mib1 lacking MZM or REP region” value in assay [1] is “eliminates co-immunoprecipitation (co-IP)”. Also, the “effect of Mib1 Δ315-330 deletion on binding to Jag1” value in assay [2] is “does not deleteriously affect binding”. Also, the “contribution of Mib repeats to C-box binding, co-immunoprecipitation” value in assay [3] is “first Mib repeat exerts a dominant role in C-box binding”.

Regarding “full-length tail: Jag1 intracellular tail; HA-tagged in ubiquitin transfer; as DLL4 chimera in reporter assay”, in the assay with MZM-REP, REP mutant, the “binding to REP mutant by ITC” value is recorded as “attenuates binding”.
